Data as given in ChEMBL document CHEMBL4024775, “Quinazolinone-Based Anticancer Agents: Synthesis, Antiproliferative SAR, Antitubulin Activity, and Tubulin Co-crystal Structure” (J Med Chem, 2018).
The source made the active and inactive calls. The calls are words filed in the database; no cut-off is given here.

Assays:
DU-145 = test: Antiproliferative activity against human DU145 cells after 96 hrs by WST-1 cell proliferation assay; format: functional; conditions: DU-145, 96 h
Method in brief: (§1)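 Cells kept in RPMI-1640 with 10% FBS, penicillin and streptomycin at 37 °C, 5% CO2. Seeded at 5000 cells/well and exposed to 10-9–10-4 M compound or vehicle for 96 h. Live cells were read by WST-1. Viability was taken as percent of mean control and used to derive GI50. Triplicate experiments, mean values.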

MDA-MB-231 [1] = test: Antiproliferative activity against human MDA-MB-231 cells after 96 hrs by WST-1 cell proliferation assay; format: functional; conditions: MDA-MB-231, 96 h; method in brief: as §1
[2] = target: T1, Steryl-sulfatase (Homo sapiens) (UniProt P08842); test: Inhibition of STS in human JEG3 cells at 100 uM using [6,7-3H]E1S as substrate after 3 hrs by liquid scintillation spectrometry; format: cell-based
T1 sequence (whole entry): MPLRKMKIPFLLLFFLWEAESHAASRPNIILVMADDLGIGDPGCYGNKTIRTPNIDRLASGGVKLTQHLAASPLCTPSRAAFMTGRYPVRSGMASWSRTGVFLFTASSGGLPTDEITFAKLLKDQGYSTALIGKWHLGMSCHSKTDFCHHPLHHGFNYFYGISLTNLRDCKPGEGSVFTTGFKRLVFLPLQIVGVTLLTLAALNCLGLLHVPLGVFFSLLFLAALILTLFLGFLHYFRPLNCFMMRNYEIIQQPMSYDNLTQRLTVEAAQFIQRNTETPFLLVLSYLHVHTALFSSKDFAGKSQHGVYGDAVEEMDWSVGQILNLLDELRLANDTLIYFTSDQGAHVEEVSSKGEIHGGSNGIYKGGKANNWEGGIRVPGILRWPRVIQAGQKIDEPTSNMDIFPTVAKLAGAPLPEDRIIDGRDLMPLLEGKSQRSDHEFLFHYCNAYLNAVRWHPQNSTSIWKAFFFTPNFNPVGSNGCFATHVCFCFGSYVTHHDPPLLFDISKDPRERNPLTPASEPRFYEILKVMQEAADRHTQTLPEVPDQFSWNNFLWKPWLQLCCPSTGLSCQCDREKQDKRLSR
Method in brief: (§2)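 JEG-3 cells were lysed in RIPA buffer and protein measured by BCA. Lysate (50 µg protein) was incubated 3 h in PBS with [6,7-3H]E1S at 20 µM final (unlabeled E1S added), with or without inhibitor. [4-14C]E1 tracked procedural losses. E1 was separated by toluene partition and counted by scintillation. Activity taken as pmol E1/h/mg protein and expressed as percent inhibited.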

MDA-MB-231 [3] = test: Antiproliferative activity against human MDA-MB-231 cells after 48 hrs by MTT assay; format: functional; conditions: MDA-MB-231, 48 h
[4] = Inhibition of bovine brain tubulin polymerization preincubated for 15 mins followed by GTP addition measured after 20 mins by spectrophotometric analysis; design: species or system Bos taurus
Method in brief: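 Bovine brain tubulin 1.0 mg/mL (10 µM) was preincubated without GTP with varied compound concentrations for 15 min at 30 °C, then chilled and given GTP (0.4 mM final). After a 0 °C baseline, turbidity rise was followed for 20 min after a jump to 30 °C. IC50 is the concentration that halves the turbidity increase.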

RPMI-8226 [5] = test: Antitumor activity against human RPMI8226 cell lines xenografted in NCr-nude mouse assessed as tumor growth inhibition at 40 mg/kg, po for 28 days measured on day 53; format: functional; conditions: RPMI-8226, po, read-out: TGI
Method in brief: (§3)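 Female NCr-nude mice, 4-6 weeks old. 6 x 10^6 tumor cells mixed with an equal volume of Matrigel were implanted subcutaneously in the left flank. At about 100 mm3, mice were randomized into 3 groups of 6. Oral vehicle or compound given for 28 days. Tumor weight estimated as (w2 x l)/2 and read at day 53, 18 days after dosing ended.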

[6] = target: T1, Steryl-sulfatase (Homo sapiens); test: Inhibition of STS in human JEG3 cells at 10 uM using [6,7-3H]E1S as substrate after 3 hrs by liquid scintillation spectrometry; format: cell-based; method in brief: as §2
Bos taurus = organism: Bos taurus; test: Inhibition of [3H]colchicine binding to bovine brain tubulin at 5 uM after 10 mins by DEAE-cellulose filter method relative to control
Method in brief: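 Bovine brain tubulin 0.1 mg/mL (1.0 µM) with 5.0 µM [3H]colchicine and inhibitor at 5.0 µM, incubated 10 min at 37 °C. CA-4 served as comparator.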

RPMI-8226 [7] = test: Antitumor activity against human RPMI8226 cell lines xenografted in NCr-nude mouse assessed as tumor growth inhibition at 20 mg/kg, po for 28 days measured on day 53; format: functional; conditions: RPMI-8226, po, read-out: TGI; method in brief: as §3

GI50 (DU-145) [µM]	GI50 (MDA-MB-231 [1]) [µM]	inhibition [2]	Structure (SMILES)	further results
33	34		COc1cccc(CN2Cc3cc(OC)c(OS(N)(=O)=O)cc3NC2=O)c1	
> 100	> 100	inactive	COc1ccc(CN2Cc3cc(OC)c(OS(N)(=O)=O)cc3NC2=O)cc1	
5.6	5		COc1cc2c(cc1O)NC(=O)N(Cc1ccccc1Cl)C2	
> 100	> 100		COc1cc2c(cc1O)NC(=O)N(Cc1ccccc1)C2	
> 100	> 100	inactive	COc1cc2c(cc1OS(N)(=O)=O)NC(=O)N(Cc1ccccc1)C2	
0.8	0.4	inactive	COc1cc2c(cc1OS(N)(=O)=O)NC(=O)N(Cc1cccc(OC)c1OC)C2	IC50 [4]: 8.6 µM
> 100	> 100		COc1cc2c(cc1O)NC(=O)N(Cc1ccccc1F)C2	
0.3	0.2	70 to 80%	COc1ccccc1CN1Cc2cc(OC)c(OS(N)(=O)=O)cc2NC1=O	inhibition in vivo at 40 mg/kg (RPMI-8226 [5]): 31%; inhibition [6]: Active; inhibition (Bos taurus): 55%; inhibition in vivo at 20 mg/kg (RPMI-8226 [7]): 27%; IC50 [4]: 2.5 µM
60	7.4	20 to 25%	COc1cc2c(cc1OS(N)(=O)=O)NC(=O)N(Cc1ccccc1C)C2	
2.2	5.7		COc1cc2c(cc1O)NC(=O)N(Cc1ccccc1OC)C2	
3.2	2.2	70 to 80%	COc1cc2c(cc1OS(N)(=O)=O)NC(=O)N(Cc1cccc(Cl)c1)C2	inhibition [6]: Active
4.8	4.5	20 to 25%	COc1cc2c(cc1OS(N)(=O)=O)NC(=O)N(Cc1ccccc1F)C2	
0.05	0.05	inactive	COc1ccc(OC)c(CN2Cc3cc(OC)c(OS(N)(=O)=O)cc3NC2=O)c1	inhibition (Bos taurus): 61%; IC50 [4]: 2.5 µM
0.5	0.2	70 to 80%	COc1cc2c(cc1OS(N)(=O)=O)NC(=O)N(Cc1ccccc1Cl)C2	inhibition [6]: Active; inhibition (Bos taurus): 43%; IC50 [4]: 5 µM
0.1	0.1	inactive	COc1cc2c(cc1OS(N)(=O)=O)NC(=O)N(Cc1cc(OC)c(OC)c(OC)c1)C2	IC50 [4]: 5.6 µM
> 100	> 100		COc1cc2c(cc1O)NC(=O)N(Cc1ccccc1C)C2	

Second part, the molecule before the results:

Structure (SMILES)	GI50 (DU-145) [µM]	GI50 (MDA-MB-231 [1]) [µM]	inhibition [2]	further results
COc1cc2c(cc1OS(N)(=O)=O)CCN(Cc1cc(Br)c(OC)c(OC)c1)C2			45%	
COc1ccc(/C=C\c2cc(OC)c(OC)c(OC)c2)cc1O [COMBRETASTATIN A4]				GI50 (MDA-MB-231 [3]): 45 nM
COc1cc(CN2CCc3cc(O)ccc3C2)cc(OC)c1OC			Active	
CCc1cc2c(cc1OS(N)(=O)=O)CCN(Cc1cc(Br)c(OC)c(OC)c1)C2			Active	
COc1cc2c(cc1O)NC(=O)N(Cc1cc(OC)c(OC)c(OC)c1)C2	8.4	9.3		
COc1cccc(CN2Cc3cc(OC)c(O)cc3NC2=O)c1	> 100	> 100		
COc1ccc(OC)c(CN2Cc3cc(OC)c(O)cc3NC2=O)c1	1.5	2.3	inactive	
COc1cc(CN2CCc3cc(OS(N)(=O)=O)ccc3C2)cc(OC)c1OC			Active	
CCc1cc2c(cc1OS(N)(=O)=O)CCN(Cc1cc(OC)c(OC)c(OC)c1)C2			Active	
COc1ccc(CN2Cc3cc(OC)c(O)cc3NC2=O)cc1	> 100	> 100		
COc1cc2c(cc1O)CCN(Cc1cc(Br)c(OC)c(OC)c1)C2			Active	
COc1cc2c(cc1O)NC(=O)N(Cc1cccc(OC)c1OC)C2	8.5	8.3		
COc1cc2c(cc1O)NC(=O)N(Cc1cccc(Cl)c1)C2	81	> 100		
